Test results from ChEMBL document CHEMBL3407422, “2-(2-oxo-morpholin-3-yl)-acetamide derivatives as broad-spectrum antifungal agents” (J Med Chem, 2015).
≈ marks a conversion by molar mass, not a printed value. Calls of active or inactive are those of the source. The rule behind the calls is not given here.

What was measured:
Candida albicans [1] = test: Antifungal activity against Candida albicans SC5314 after 24 hrs; type: functional
Outline: (§1)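 Overnight YPD cultures diluted in PBS (1/200 for C. albicans, 1/400 for C. glabrata). Cells treated with compound, or 2.5% DMSO as solvent control, for 24 h at 37 °C. CFUs then counted; MFC is the concentration giving 99% killing of the inoculum.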

[2] = test system: Trichophyton mentagrophytes; test: Fungicidal activity against Trichophyton mentagrophytes B70554; type: functional, organism-based
Outline: (§2)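 Inoculum of 10^3 CFU in RPMI-MOPS added to prediluted compound, highest concentration 64 µM. Growth read by resazurin fluorescence (ex 550, em 590 nm). IC50 is 50% growth inhibition versus untreated controls. Three independent replicates.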

Trichophyton rubrum = test: Fungicidal activity against Trichophyton rubrum B68183; type: functional, organism-based; outline: as §2
Nakaseomyces glabratus = test: Antifungal activity against Candida glabrata BG2 after 24 hrs; type: functional; outline: as §1
Aspergillus fumigatus = test: Antifungal activity against Aspergillus fumigatus CBS 117202 after 24 hrs by two-fold dilution method; type: functional; conditions: CBS 117202, 24 h
Outline: (§3)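 Spores at 2×10^4 spores/mL in potato dextrose broth, incubated with a 2-fold compound dilution series for 24 h at 25 °C. Growth read by microspectrophotometry of the liquid cultures. MIC taken as the lowest concentration inhibiting fungal growth.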

Aspergillus flavus = test: Antifungal activity against Aspergillus flavus CBS111.45 after 24 hrs by two-fold dilution method; type: functional; conditions: CBS111.45, 24 h; outline: as §3
Microsporum canis = test: Fungicidal activity against Microsporum canis B68128; type: functional; outline: as §2
Sporothrix schenckii = test: Fungicidal activity against Sporothrix schenckii B62482; type: functional, organism-based; outline: as §2
[3] = Cytotoxicity against human MRC5 SV2 cells after 72 hrs by fluorescence assay; type: cell-based
Outline: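 MRC-5 SV2 cells (10^4/well) grown in MEM with L-glutamine, NaHCO3 and 5% FCS. Incubated with compound 72 h at 37 °C, 5% CO2, then resazurin added for 24 h. Fluorescence read at ex 530, em 590 nm.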

[4] = Half life in human plasma; type: ADME, cell-free
[5] = Half life in mouse plasma; type: ADME, cell-free
Candida albicans [6] = test: Antifungal activity against Candida albicans SC5314 infected in BALB/c mouse assessed as reduction in reduction in fungal load in kidney at 10 mg/kg/day, ip for 5 days relative to vehicle-treated control; type: functional, organism-based
Outline: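 BALB/c mice given cyclophosphamide 100 mg/kg at 4 days and 24 h before infection and at 3 days after. Infected IV with 2×10^3 SC5314 cells in saline. Dosed IP daily for 5 days from 16 h post-infection, in DMSO/0.5% methylcellulose (5/95). Organs taken on day 7, homogenized and plated on BHI agar (18 h, 37 °C). CFU/g compared with vehicle.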

Compound	MFC99 (Candida albicans [1]) [µg/mL]	further results
CCN1CC(C)(C)OC(=O)C1CC(=O)Nc1c(C)noc1C (stereo not given)	>50	
CC(C)c1ccc(NC(=O)CC2C(=O)OC(C)(C)CN2c2ccccc2)cc1 (stereo not given)	>50	
CCN1CC(C)(C)OC(=O)C1CC(=O)NCc1cccc(OC)c1 (stereo not given)	25 (≈ 74.8 µM)	
CCN1CC(C)(C)OC(=O)C1CC(=O)NCCC(C)(C)C (stereo not given)	25 (≈ 83.8 µM)	
CC(C)c1ccc(NC(=O)CC2C(=O)OC(C)(C)CN2Cc2ccccc2)cc1 (stereo not given)	>50	
CCN1CC(C)(C)OC(=O)C1CC(=O)NCc1cccc(Cl)c1 (stereo not given)	6.25 (≈ 18.4 µM)	
CCN1CC(C)(C)OC(=O)C1CC(=O)Nc1ccccn1 (stereo not given)	>50	
CCN1CC(C)(C)OC(=O)C1CC(=O)NCc1cccc(C(F)(F)F)c1 (stereo not given)	25 (≈ 67.1 µM)	
CN(C/C=C/C#CC(C)(C)C)Cc1cccc2ccccc12 [TERBINAFINE]		IC50 [2]: 0.02 µg/mL (≈ 0.0686 µM); IC50 (Trichophyton rubrum): 0.02 µg/mL (≈ 0.0686 µM)
CC(C)c1ccc(NC(=O)CC2C(=O)OC(C)(C)CN2C2CCCC2)cc1 (stereo not given)	>25	
CC(C)c1ccc(NC(=O)CC2NCC(C)(C)OC2=O)cc1 (stereo not given)	>25	
CCN1CC(C)(C)OC(=O)C1CC(=O)NCc1cccc(C)c1 (stereo not given)	12.5 (≈ 39.3 µM)	
CC(C)c1ccc(NC(=O)CC2C(=O)OC(C)(C)CN2S(C)(=O)=O)cc1 (stereo not given)	>25	
CCN1CC(C)(C)OC(=O)C1CC(=O)NCc1ccc(Cl)cc1 (stereo not given)	12.5 (≈ 36.9 µM)	MFC99 (Nakaseomyces glabratus): 12.5 µg/mL (≈ 36.9 µM); MIC (Aspergillus fumigatus): 6.2 µg/mL (≈ 18.3 µM); MIC (Aspergillus flavus): 25 µg/mL (≈ 73.8 µM); IC50 [2]: 2.7 µg/mL (≈ 7.97 µM); IC50 (Trichophyton rubrum): 2 µg/mL (≈ 5.9 µM); IC50 (Microsporum canis): 2 µg/mL (≈ 5.9 µM); IC50 (Sporothrix schenckii): 2.2 µg/mL (≈ 6.49 µM); CC50 at 72 h [3]: > 20 µg/mL
CC(=O)N1CC(C)(C)OC(=O)C1CC(=O)Nc1ccc(C(C)C)cc1 (stereo not given)	>25	
CCN1CC(C)(C)OC(=O)C1CC(=O)NC1CCCC1 (stereo not given)	50 (≈ 177 µM)	
CCN1C[C@@H](C)OC(=O)C1CC(=O)Nc1ccc(C(C)C)cc1 (stereo not given in full)	12.5 (≈ 39.3 µM)	half-life [4]: 55 min
CCN1C[C@@H](c2ccccc2)OC(=O)C1CC(=O)Nc1ccc(C(C)C)cc1 (stereo not given in full)	12.5 (≈ 32.9 µM)	half-life [4]: 31 min
CCN1CC(C)(C)OC(=O)C1CC(=O)Nc1ccc2scnc2c1 (stereo not given)	>50	
CCN1CC(C)(C)OC(=O)C1CC(=O)Nc1ccncn1 (stereo not given)	>50	
CCN1CC(C)(C)OC(=O)C1CC(=O)NCCc1ccccc1 (stereo not given)	25 (≈ 78.5 µM)	
CCN1CC(C)(C)OC(=O)C1CC(=O)N1CCOCC1 (stereo not given)	>50	
C[C@@H]1[C@H](O)[C@@H](C)/C=C/C=C/C=C/C=C/C=C/C=C/C=C/[C@H](O[C@@H]2O[C@H](C)[C@@H](O)[C@H](N)[C@@H]2O)C[C@@H]2O[C@](O)(C[C@@H](O)C[C@@H](O)[C@H](O)CC[C@@H](O)C[C@@H](O)CC(=O)O[C@H]1C)C[C@H](O)[C@H]2C(=O)O [AMPHOTERICIN B]	1.6 (≈ 1.73 µM)	
CC(C)c1ccc(NC(=O)CC2C(=O)OC(C)(C)CN2CCF)cc1 (stereo not given)	>25	
CCN1C[C@H](C)OC(=O)C1CC(=O)Nc1ccc(C(C)C)cc1 (stereo not given in full)	12.5 (≈ 39.3 µM)	half-life [4]: 57 min
CCN1CCOC(=O)C1CC(=O)Nc1ccc(C(C)C)cc1 (stereo not given)	12.5 (≈ 41.1 µM)	MFC99 (Nakaseomyces glabratus): 12.5 µg/mL (≈ 41.1 µM); MIC (Aspergillus fumigatus): 12.5 µg/mL (≈ 41.1 µM); half-life [4]: 22 min; half-life [5]: 32 min
CCN1CC(C)(C)OC(=O)C1CC(=O)Nc1cccnc1 (stereo not given)	>50	

Compound	MFC99 (Candida albicans [1]) [µg/mL]	further results
CCN1CC(C)(C)OC(=O)C1C(C)(C)C(=O)Nc1ccc(C(C)C)cc1 (stereo not given)	>50	
CCN1CC(C)(C)OC(=O)C1CC(=O)NCc1ccco1 (stereo not given)	50 (≈ 170 µM)	
CCN1CCOCC1CC(=O)Nc1ccc(C(C)C)cc1 (stereo not given)	>50	
CCN1CC(C)(C)OC(=O)C1CC(=O)NC1CCCCC1 (stereo not given)	50 (≈ 169 µM)	
CCN1CC(C)(C)OC(=O)C1CC(=O)NCc1ccc(Cl)c(Cl)c1 (stereo not given)	12.5 (≈ 33.5 µM)	
CC(C)c1ccc(NC(=O)CC2C(=O)OC(C)(C)CN2C2CC2)cc1 (stereo not given)	>25	
OC(Cn1cncn1)(Cn1cncn1)c1ccc(F)cc1F [FLUCONAZOLE]	>100	Activity (Candida albicans [6]): Active
CCCN1CC(C)(C)OC(=O)C1CC(=O)Nc1ccc(C(C)C)cc1 (stereo not given)	>25	
CCN1CC(CC)(CC)OC(=O)C1CC(=O)Nc1ccc(C(C)C)cc1 (stereo not given)	>25	
CC(C)c1ccc(NC(=O)CC2C(=O)OC(C)(C)CN2C)cc1 (stereo not given)	>25	
CCN1CC(C)(C)OC(=O)C1CC(=O)Nc1ccncc1 (stereo not given)	>50	
CC(C)c1ccc(NC(=O)CC2C(=O)OC(C)(C)CN2C(C)C)cc1 (stereo not given)	>25	
CCN1CC(C)(C)OC(=O)C1CC(=O)NCc1cccs1 (stereo not given)	25 (≈ 80.5 µM)	
CCN1CC(C)(C)OC(=O)C1CC(=O)NCc1ccccc1Cl (stereo not given)	25 (≈ 73.8 µM)	
CCN(CC)C(=O)CC1C(=O)OC(C)(C)CN1CC (stereo not given)	>50	
Clc1ccc(COC(Cn2ccnc2)c2ccc(Cl)cc2Cl)c(Cl)c1 (stereo not given) [MICONAZOLE]		IC50 (Microsporum canis): 0.02 µg/mL (≈ 0.0481 µM); IC50 (Sporothrix schenckii): 0.12 µg/mL (≈ 0.288 µM)
CCNC(=O)CC1C(=O)OC(C)(C)CN1CC (stereo not given)	50 (≈ 206 µM)	
CCN1C(CC(=O)Nc2ccc(C(C)C)cc2)C(=O)OC(C)(C)C1(C)C (stereo not given)	>25	
CC(C)c1ccc(NC(=O)CC2C(=O)OC(C)(C)CN2CC(F)(F)F)cc1 (stereo not given)	>25	
CCN1CC(C)(C)OC(=O)C1CC(=O)Nc1ccc2c(ccn2C)c1 (stereo not given)	12.5 (≈ 36.4 µM)	MFC99 (Nakaseomyces glabratus): 50 µg/mL (≈ 146 µM); MIC (Aspergillus fumigatus): 3.1 µg/mL (≈ 9.03 µM); MIC (Aspergillus flavus): 25 µg/mL (≈ 72.8 µM); IC50 [2]: 11 µg/mL (≈ 32 µM); IC50 (Trichophyton rubrum): 11 µg/mL (≈ 32 µM); IC50 (Microsporum canis): 6.2 µg/mL (≈ 18.1 µM); IC50 (Sporothrix schenckii): 10 µg/mL (≈ 29.1 µM); CC50 at 72 h [3]: > 20 µg/mL
CCCNC(=O)CC1C(=O)OC(C)(C)CN1CC (stereo not given)	25 (≈ 97.5 µM)	
CCN1CC(C)(C)OC(=O)C1CC(=O)N(C)c1ccccc1 (stereo not given)	>50	
CCN1CC(C)(C)OC(=O)C1CC(=O)NCC1CCCCC1 (stereo not given)	25 (≈ 80.5 µM)	
CCN1CC(C)(C)OC(=O)C1CC(=O)Nc1ccnn1C (stereo not given)	>50	
CCN1C[C@H](c2ccccc2)OC(=O)C1CC(=O)Nc1ccc(C(C)C)cc1 (stereo not given in full)	12.5 (≈ 32.9 µM)	half-life [4]: 49 min
CCN1CC(C)(C)OC(=O)C1CC(=O)NCc1ccccc1 (stereo not given)	12.5 (≈ 41.1 µM)	
